Converted amounts (≈) assume the structure as drawn.
Assays:
Type in all cases: functional
Cryptococcus neoformans = test: Antifungal activity against Cryptococcus neoformans after 72 hrs
How it was run: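 Cryptococcus neoformans was tested by NCCLS serial dilution in MOPS-buffered (0.165 M) RPMI 1640 at 35 °C. Compounds were dissolved in DMSO and diluted in medium. The MIC was read at 72 h as the lowest concentration giving turbidity inhibition of ≥80% relative to the growth control.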

Candida albicans [1] = test: Antifungal activity against fluconazole-resistant Candida albicans 0511655 after 24 hrs
How it was run: (§1)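 Broth serial dilution MIC per NCCLS in 96-well format; medium RPMI 1640 buffered with 0.165 M MOPS; compounds dissolved in DMSO and serially diluted in medium; clinical C. albicans isolates incubated at 35 °C, read at 24 h; MIC = lowest concentration giving turbidity […] inhibition relative to growth control; fluconazole and I-6 as control drugs.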

Trichophyton rubrum = test: Antifungal activity against Trichophyton rubrum
How it was run: (§2)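 Dermatophytes were tested by NCCLS serial dilution in RPMI 1640 with 0.165 M MOPS and incubated at 28 °C. Compounds were dissolved in DMSO and diluted in medium. Strains came from ATCC or clinical isolates. The MIC was read at 7 d as the lowest concentration reducing turbidity by ≥80% relative to the drug-free control.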

Candida parapsilosis = test: Antifungal activity against Candida parapsilosis after 24 hrs; conditions: Lodderomyces parapsilosis
How it was run: (§3)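 Candida yeasts were tested by NCCLS microdilution in RPMI 1640 buffered with 0.165 M MOPS and incubated at 35 °C. Compounds were dissolved in DMSO and serially diluted in medium. Isolates came from ATCC or the clinic. The MIC was read at 24 h as the lowest concentration achieving ≥80% growth inhibition versus the control.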

Candida albicans [2] = test: Antifungal activity against fluconazole-resistant Candida albicans 25 after 24 hrs; how it was run: as §1
Candida albicans [3] = test: Antifungal activity against Candida albicans after 24 hrs; how it was run: as §3
Candida albicans [4] = test: Antifungal activity against fluconazole-resistant Candida albicans 18 after 24 hrs; how it was run: as §1
Fonsecaea compacta = test: Antifungal activity against Fonsecaea compacta
How it was run: (§4)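 NCCLS broth serial dilution in RPMI 1640 buffered with 0.165 M MOPS. Compounds were dissolved in DMSO and serially diluted in medium. Strains came from ATCC or clinical isolates. The growth MIC for filamentous fungi was read at 7 d, taken as the lowest concentration giving ≥80% turbidity inhibition versus the growth control.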

Aspergillus fumigatus = test: Antifungal activity against Aspergillus fumigatus; how it was run: as §4
Microsporum = test: Antifungal activity against Microsporum gypseum; how it was run: as §2
Candida albicans [5] = test: Antifungal activity against fluconazole-resistant Candida albicans 01010 after 24 hrs; how it was run: as §1

Row | SMILES | MIC (Cryptococcus neoformans) [µM] | MIC (Candida albicans [1]) [µM] | MIC (Trichophyton rubrum) [µM] | MIC (Candida parapsilosis) [µM] | MIC (Candida albicans [2]) [µM] | MIC (Candida albicans [3]) [µM] | MIC (Candida albicans [4]) [µM] | MIC (Fonsecaea compacta) [µM] | MIC (Aspergillus fumigatus) [µM] | MIC (Microsporum) [µM] | MIC (Candida albicans [5]) [µM]
1 | CCCCCCCCNC1CCc2cc(OC)ccc2C1 (stereo not drawn) | 16 (≈ 4.63 µg/mL) | 8 (≈ 2.32 µg/mL) | 8 (≈ 2.32 µg/mL) | 16 (≈ 4.63 µg/mL) | 8 (≈ 2.32 µg/mL) | 0.0625 (≈ 0.0181 µg/mL) | 8 (≈ 2.32 µg/mL) | 8 (≈ 2.32 µg/mL) | > 64 | 8 (≈ 2.32 µg/mL) | 16 (≈ 4.63 µg/mL)
2 | CCCCCCCCNC1CCc2cc(O)ccc2C1 (stereo not drawn) | 8 (≈ 2.2 µg/mL) | 4 (≈ 1.1 µg/mL) | 4 (≈ 1.1 µg/mL) | 16 (≈ 4.41 µg/mL) | 2 (≈ 0.551 µg/mL) | 0.0625 (≈ 0.0172 µg/mL) | 4 (≈ 1.1 µg/mL) | 2 (≈ 0.551 µg/mL) | > 64 | 16 (≈ 4.41 µg/mL) | 4 (≈ 1.1 µg/mL)
3 | CCCCCCCCCNC1CCc2c(cccc2OC)C1 (stereo not drawn) | 2 (≈ 0.607 µg/mL) | 16 (≈ 4.86 µg/mL) | 2 (≈ 0.607 µg/mL) | 0.5 (≈ 0.152 µg/mL) | 8 (≈ 2.43 µg/mL) | 0.0625 (≈ 0.019 µg/mL) | 16 (≈ 4.86 µg/mL) | 0.5 (≈ 0.152 µg/mL) | 8 (≈ 2.43 µg/mL) | 4 (≈ 1.21 µg/mL) | 16 (≈ 4.86 µg/mL)
4 | CCCCCCCCCNC1CCc2cc(O)ccc2C1 (stereo not drawn) | 0.5 (≈ 0.145 µg/mL) | 4 (≈ 1.16 µg/mL) | 1 (≈ 0.289 µg/mL) | 4 (≈ 1.16 µg/mL) | 2 (≈ 0.579 µg/mL) | 0.0625 (≈ 0.0181 µg/mL) | 4 (≈ 1.16 µg/mL) | 1 (≈ 0.289 µg/mL) | 32 (≈ 9.26 µg/mL) | 0.5 (≈ 0.145 µg/mL) | 4 (≈ 1.16 µg/mL)
5 | CCCCCCCCCCNC1CCc2cc(O)ccc2C1 (stereo not drawn) | 1 (≈ 0.303 µg/mL) | 2 (≈ 0.607 µg/mL) | 0.0625 (≈ 0.019 µg/mL) | 2 (≈ 0.607 µg/mL) | 2 (≈ 0.607 µg/mL) | 0.0625 (≈ 0.019 µg/mL) | 2 (≈ 0.607 µg/mL) | 0.25 (≈ 0.0759 µg/mL) | 16 (≈ 4.86 µg/mL) | 8 (≈ 2.43 µg/mL) | 4 (≈ 1.21 µg/mL)
6 | CCCCCCCCCCNC1CCc2cccc(O)c2C1 (stereo not drawn) | 16 (≈ 4.86 µg/mL) | 16 (≈ 4.86 µg/mL) | 8 (≈ 2.43 µg/mL) | 16 (≈ 4.86 µg/mL) | 4 (≈ 1.21 µg/mL) | 0.0625 (≈ 0.019 µg/mL) | 16 (≈ 4.86 µg/mL) | 64 (≈ 19.4 µg/mL) | – | > 64 | 16 (≈ 4.86 µg/mL)
7 | CCCCCCCCCCNC1CCc2ccc(OC)cc2C1 (stereo not drawn) | 1 (≈ 0.318 µg/mL) | 4 (≈ 1.27 µg/mL) | 1 (≈ 0.318 µg/mL) | 0.25 (≈ 0.0794 µg/mL) | 2 (≈ 0.635 µg/mL) | 0.0625 (≈ 0.0198 µg/mL) | 4 (≈ 1.27 µg/mL) | 1 (≈ 0.318 µg/mL) | 16 (≈ 5.08 µg/mL) | 2 (≈ 0.635 µg/mL) | 4 (≈ 1.27 µg/mL)
8 | CCCCCCCCCCNC1CCc2c(O)cccc2C1 (stereo not drawn) | 1 (≈ 0.303 µg/mL) | 32 (≈ 9.71 µg/mL) | 4 (≈ 1.21 µg/mL) | 32 (≈ 9.71 µg/mL) | 32 (≈ 9.71 µg/mL) | 0.0312 (≈ 0.00948 µg/mL) | 32 (≈ 9.71 µg/mL) | 1 (≈ 0.303 µg/mL) | > 64 | 1 (≈ 0.303 µg/mL) | 16 (≈ 4.86 µg/mL)
9 | CCCCCCCCCCCCCCNC1CCc2c(cccc2OC)C1 (stereo not drawn) | 32 (≈ 12 µg/mL) | – | 8 (≈ 2.99 µg/mL) | > 64 | – | > 64 | – | 64 (≈ 23.9 µg/mL) | > 64 | > 64 | –
10 | CCCCCCCCCNC1CCc2cc(OC)ccc2C1 (stereo not drawn) | 4 (≈ 1.21 µg/mL) | 0.0625 (≈ 0.019 µg/mL) | 1 (≈ 0.303 µg/mL) | 0.5 (≈ 0.152 µg/mL) | 0.0625 (≈ 0.019 µg/mL) | 0.0625 (≈ 0.019 µg/mL) | 0.0625 (≈ 0.019 µg/mL) | 2 (≈ 0.607 µg/mL) | 64 (≈ 19.4 µg/mL) | 4 (≈ 1.21 µg/mL) | 0.125 (≈ 0.0379 µg/mL)
11 | CCCCCCCCCCNC1CCc2c(cccc2OC)C1 (stereo not drawn) | 1 (≈ 0.318 µg/mL) | 8 (≈ 2.54 µg/mL) | 1 (≈ 0.318 µg/mL) | 8 (≈ 2.54 µg/mL) | 4 (≈ 1.27 µg/mL) | 0.0312 (≈ 0.00992 µg/mL) | 4 (≈ 1.27 µg/mL) | 1 (≈ 0.318 µg/mL) | 16 (≈ 5.08 µg/mL) | 4 (≈ 1.27 µg/mL) | 8 (≈ 2.54 µg/mL)
12 | C[C@@H]1[C@H](O)[C@@H](C)/C=C/C=C/C=C/C=C/C=C/C=C/C=C/[C@H](O[C@@H]2O[C@H](C)[C@@H](O)[C@H](N)[C@@H]2O)C[C@@H]2O[C@](O)(C[C@@H](O)C[C@@H](O)[C@H](O)CC[C@@H](O)C[C@@H](O)CC(=O)O[C@H]1C)C[C@H](O)[C@H]2C(=O)O [AMPHOTERICIN B] | – | 0.25 (≈ 0.231 µg/mL) | – | – | 0.5 (≈ 0.462 µg/mL) | – | 2 (≈ 1.85 µg/mL) | – | – | – | 0.64 (≈ 0.591 µg/mL)
13 | OC(Cn1cncn1)(Cn1cncn1)c1ccc(F)cc1F [FLUCONAZOLE] | 2 (≈ 0.613 µg/mL) | > 64 | 1 (≈ 0.306 µg/mL) | 0.5 (≈ 0.153 µg/mL) | > 64 | 8 (≈ 2.45 µg/mL) | > 64 | 16 (≈ 4.9 µg/mL) | > 64 | 16 (≈ 4.9 µg/mL) | > 64
14 | CCC(C)n1ncn(-c2ccc(N3CCN(c4ccc(OCC5COC(Cn6cncn6)(c6ccc(Cl)cc6Cl)O5)cc4)CC3)cc2)c1=O (stereo not drawn) [ITRACONAZOLE] | – | 64 (≈ 45.2 µg/mL) | – | – | > 64 | – | > 64 | – | – | – | > 64
15 | CC(=O)N1CCN(c2ccc(OC[C@@H]3CO[C@@](Cn4ccnc4)(c4ccc(Cl)cc4Cl)O3)cc2)CC1 [KETOCONAZOLE] | – | 8 (≈ 4.25 µg/mL) | – | – | 8 (≈ 4.25 µg/mL) | – | 4 (≈ 2.13 µg/mL) | – | – | – | 8 (≈ 4.25 µg/mL)
16 | CN(C/C=C/C#CC(C)(C)C)Cc1cccc2ccccc12 [TERBINAFINE] | – | 8 (≈ 2.33 µg/mL) | – | – | 4 (≈ 1.17 µg/mL) | – | 8 (≈ 2.33 µg/mL) | – | – | – | 32 (≈ 9.33 µg/mL)

— ChEMBL document CHEMBL1137547, “Synthesis and antifungal activities of novel 2-aminotetralin derivatives” (2007)
